Experimental data taken from ChEMBL document CHEMBL4513216, “Probing the Open Global Health Chemical Diversity Library for Multistage-Active Starting Points for Next-Generation Antimalarials” (ACS Infect Dis, 2020).

Test: Toxicity liver stage against HepG2, at 10uM
Type: cell-based
Parameters: test concentration 10 uM, cell line HepG2-A16-CD81EGFP
Details: human, HepG2-A16-CD81EGFP cells; read-out: INHIBITION
Summary of the method: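 Uninfected HepG2-A16-CD81EGFP cells, 3 × 10^3 per well, 1536-well, plated on prespotted compound at 10 μM final, parasite-free screening media added to match infected plates; puromycin 10 μM positive, DMSO 0.5% negative; run in parallel with 48 h PbLuc assay at 37 °C, 5% CO2; viability by CellTiter-Glo luminescence, normalized to controls.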

Compound	cytotoxicity at 10 µM [%]
Cc1c(C)n2c(SCC(=O)N3CCC(C)CC3)nnc2[nH]c1=O	0.351
COc1ccc(NC(=O)CSc2nc(C)cc(C)n2)cn1	-0.384
CCOc1ccc(Oc2cc(CN)ccn2)cc1	0.102
Fc1ccc2c(c1)nc1n2[C@@H](CNCc2nccs2)COC1	1.07
COCC(=O)N[C@H]1C[C@H]2C(=O)NC[C@@H](CCC(=O)NC3CC3)N2C1	10.7
CCOCc1nc(N2CCOCC2)sc1C(=O)NCc1ccco1	1.64
N#CCCN(CC1CCCO1)C(=O)c1ccc(C#N)cc1 (configuration not stated)	-2.45
CC(C)(C)c1csc(CCNC(=O)[C@H](c2ccccc2)n2cnnn2)n1	2.07
Cc1nnc(CNC(=O)C2CSCCC(=O)N2)o1 (configuration not stated)	-10.1
O=C(c1ccc[nH]1)N1CC2(CCN(c3ncccn3)C2)C1	2.26
CCn1nnc2c1CCN(C(=O)c1ccc3c(c1)OCO3)C2COC (configuration not stated)	6.43
Cc1nc(C)c2c(n1)CCN(Cc1ccsc1)CC2	-126
CCS(=O)(=O)N1Cc2ccnn2CC(c2nc(C)no2)C1 (configuration not stated)	6.86
CO[C@H]1CC[C@H]2[C@H]1OCCN2C(=O)C1=CCCC1	-131
O=C(O)c1nnn(-c2ccc(Cl)c(C(F)(F)F)c2)c1-c1ccncc1	8.63
COc1ccccc1Nc1nc2c(C)nn(C)c2c(=O)n1C	2.56
Cn1c(=O)oc2ccc(S(=O)(=O)N3CCC(c4ccccc4)C3)cc21 (configuration not stated)	5.43
N#Cc1c[nH]nc1NCc1ccc2c(c1)OCO2	-8.75
C[C@@H]1CN(Cc2ccco2)CCN1C(=O)Cc1ccccc1F	4.94
O=C1NC2(CCCN(C(=O)CCn3cncn3)C2)Oc2ccccc21 (configuration not stated)	3.08
COc1cc2c(cc1CCC(=O)O)CCC2	1.11
CCS(=O)(=O)NCCNc1c(C#N)cnc2c(F)cc(F)cc12	16.2
CCOc1cccc(NCc2cnc(N3CCN(C)CC3)nc2)n1	1.75

Compound	cytotoxicity at 10 µM [%]
CCN(CC)S(=O)(=O)NC(=O)c1cc(C)n(-c2ccccc2)n1	-9.68
Cc1cc(-n2c(C)cn(CN(C)Cc3ccccc3)c2=O)no1	10.3
FC(F)(F)CCN(Cc1ccon1)C1CCC1	1.19
Cc1ccc(NC(=O)C2CCCN2C(=O)C2CC2)nc1 (configuration not stated)	-2.15
Cc1cc(C2CCCN2Cc2cc(-c3ccco3)on2)on1 (configuration not stated)	1.6
Cc1nnc(N2CCc3cncnc3C2)c(C#N)c1C	-154
Cc1cc(C)n(C2CN(CCC(N)=O)C2)n1	-5.04
Cc1c(C(=O)N2CCCN(S(C)(=O)=O)CC2)cnn1C	17.2
CC(C)(C)C(NC(=O)CCCS(C)(=O)=O)c1ccc(F)cc1F (configuration not stated)	8.87
CCc1ncnc(N2CCOCC2C(N)=O)c1F (configuration not stated)	-4.73
CCOCCCOC(=O)c1ccc2c(c1)[nH]c(=O)n2C	3.54
CS(=O)(=O)Nc1cccc(CNC(=O)CCc2ccsc2)c1	2.24
CCNC(=O)C1CCCN(c2cccc(C(F)(F)F)n2)C1 (configuration not stated)	3.4
CCOCCN1CCN(CCc2nc3ccccc3c(=O)[nH]2)CC1	4.12
COc1cc(CN(C)C(=O)NCc2nccs2)ccc1SC	-7.66
NCC1(c2cccc(C(F)(F)F)c2)CCC1	-4.27
CCCOc1ccc(Cl)cc1NC(=O)NCCC(=O)N(C)C	-0.734
NC(=O)c1cnc(NC2CCN(c3ccccn3)CC2)c(Cl)c1	13.8
CCN(C(C)=O)C(c1cccnc1)c1cc(C)cc(C)c1 (configuration not stated)	6.72
O=C(NC1CCCN(c2ccc(OC(F)F)cc2)C1)c1cnc[nH]1 (configuration not stated)	-2.15
NS(=O)(=O)N1CCC(CSc2ccccc2)C1 (configuration not stated)	-9.8
CCS(=O)(=O)c1nccn1-c1cccc(F)c1	3.12
CCOC(C)c1nc(Cn2cccn2)cs1 (configuration not stated)	1.04

Compound	cytotoxicity at 10 µM [%]
CCN(C(=O)Nc1nncs1)C(C)c1cccc(OC)c1 (configuration not stated)	4.84
CN(CC(N)=O)C(=O)C1Cc2cc(Cl)ccc2O1 (configuration not stated)	2.93
Cc1cc(C2CCCN2c2ncc(C(N)=O)cc2Cl)no1 (configuration not stated)	-4.57
Cc1cc(C(=O)NCCN2CCCC(C)C2)nn1C(C)(C)C (configuration not stated)	9.34
CCNc1cc2c(nn1)CCN(C(=O)c1ccc(-n3cccn3)nc1)C2	5.05
CN(Cc1ccncc1)C(=O)Nc1cnn(CC2CCCO2)c1 (configuration not stated)	-0.291
Cc1cccc(CN2CC[C@@H]3O[C@@H](C(=O)N4CCN(C)CC4)C[C@@H]32)n1	1.04
COCC1COCCC12CCN(S(=O)(=O)c1ccc(C)cc1)CC2 (configuration not stated)	4.79
O=C(c1cccnc1)N1CCc2c(COCC3CC3)cncc2C1	-77.2
Cn1ncc2c1C(COCC1CC1)CN(Cc1ccc(F)cc1)C2 (configuration not stated)	1.23
COc1ccc(CN2CC[C@@]3(O)CCCC[C@H]3C2)cc1C(=O)O	-3.12
COc1ccccc1-n1nc(CC(C)C)nc1CSc1nnc(N)s1	1.62
CCCn1cc(C(=O)NCCC(=O)NC2CCCCC2)c(C)n1	-3.31
Cc1n[nH]c(C)c1CCNC(=O)C1CCCN(Cc2ccco2)C1 (configuration not stated)	-6.23
CCCn1ncc(C(=O)N2CCN([C@H]3CCCC[C@@H]3O)CC2)c1C	-137
CCN(C)S(=O)(=O)N1CCCC(c2cccc(C(=O)O)c2)C1 (configuration not stated)	0.91
Cc1ccccc1NC(=O)N1CCN(C(=O)C2CC2)[C@@H]2CS(=O)(=O)C[C@@H]21	2.78
c1ccc(Cc2n[nH]c(C3CCOC3)n2)cc1 (configuration not stated)	1.06
COC(=O)c1cc2n(n1)CCN(C(=O)c1csc(CN(C)C)n1)C2	-8.44
COc1cc(C)c(C2CC(=O)Nc3cc(NS(C)(=O)=O)ccc32)cc1C (configuration not stated)	-15
Cc1nc[nH]c1CN(C)Cc1cnn(-c2ccc(F)cc2)c1	0.345
CNc1ncc(C(=O)N2CCC(c3ccccc3C(=O)O)C2)cn1 (configuration not stated)	-7.67
Cc1nc[nH]c1-c1nccn1CCN1CCCC1=O	-6.88

Compound	cytotoxicity at 10 µM [%]
c1cncc(Cc2nnc3n2CCN(CC2CCOC2)CC3)c1 (configuration not stated)	-2.11
COC(=O)CCCNC(=O)c1cc(COc2cncc(Cl)c2)on1	8.23
CN1CC2(CCN(C(=O)c3[nH]cnc3-c3ccccc3)C2)OC1=O (configuration not stated)	4.43
CCCOCC(=O)N1CCc2nc(NC)nc(C(=O)N3CCCC3)c2C1	-109
Nc1nc2c(c(N3CCOCC3)n1)CCN(C(=O)c1ccc[nH]1)CC2	-2.02
Cc1cc(C)c(C(=O)N2CCOC(CCN(C)C)C2)o1 (configuration not stated)	-1.92
CC(Oc1ccc2c(c1)OCO2)C(=O)N1CCC(N2CCCC2)CC1 (configuration not stated)	-4.63
O=C1[C@@H]2CN(c3ncc(Cl)cc3F)C[C@]2(C(=O)O)CN1CC1CC1	-0.33
COc1cccc([C@@H]2CCN(Cc3c[nH]c(C)n3)C[C@H]2O)c1	-2.89
Cc1nsc(NC(=O)N2CCC(C(C)(C)O)CC2)n1	17.5
O=C(O)C(c1ccc2c(c1)OCCO2)N1CCCCCC1 (configuration not stated)	-3.26
O=C(CCc1ccc(O)cc1)N1CCC(Cc2ccc(CO)cc2)C1 (configuration not stated)	14.8
Cc1nc(C)n(C2CCCN(C(=O)CCOC(C)C)C2)n1 (configuration not stated)	-1.92
CCn1cnnc1C1CCN(C(=O)c2ccoc2C)CC1	-8.04
CN(Cc1nc2c(cnn2C)c(=O)[nH]1)Cc1ccco1	-8.11
CC(C(=O)NCCN1CCCCC1)n1cncn1 (configuration not stated)	-3.37
Cc1noc(Cl)c1CCC(=O)N1CCC(Nc2cccnn2)CC1	-2.57
CCCc1nc(C(C)(C)NC(=O)C2CC(=O)N(CC(C)C)C2)no1 (configuration not stated)	-5.31
Cc1ccc(-c2cc(CNC(=O)N3CCSCC3)on2)cc1	2.7
N#Cc1cccnc1N1CCC(C2CCCCCN2C(N)=O)CC1 (configuration not stated)	-2.51
CCc1nnc2n1CCN(Cc1ncc(-c3ccc(Cl)cc3)o1)C2	-9.66
CC(Cn1ccnc1)NC(=O)NCCc1ccc(Cl)s1 (configuration not stated)	-12.4
COc1cccc(-n2c(C)cc(C(=O)NCCCC(N)=O)c2C)c1	-11.9

Compound	cytotoxicity at 10 µM [%]
Cc1ccccc1OCCC(=O)N1CCC(c2nncn2C)CC1	-13.3
CCc1nc(CN2CCCN(C(=O)C(CC)OC)CC2)cs1 (configuration not stated)	-15.8
COc1ccc(C(=O)NC(CC(=O)O)c2cccs2)c(OC)c1 (configuration not stated)	-0.463
CSC(C)C(=O)N1CCCN(Cc2nccn2C)CC1 (configuration not stated)	-11.6
CN1CCCN(C(=O)NCCNc2cnccn2)CC1	-3.4
CCOc1ccc(S(=O)(=O)NC(=O)CC2CCCO2)cc1 (configuration not stated)	-16.3
O=C(NCc1ccc2c(c1)OCO2)Nc1cccnc1N1CCCC1	-13.4
Cc1noc(C)c1CCC(=O)N1CCCN(Cc2cscn2)CC1	-4.51
c1ccc(-c2ncc(CNC3CCc4ncnn4C3)cn2)cc1 (configuration not stated)	-0.722
CCN(CC)CCn1c(=O)oc2ccccc21	2.96
CC1c2ncc(CNC(=O)C3CC3)n2CCN1Cc1cccnc1 (configuration not stated)	-3.76
c1cnc(N2CCC3(CCN(CC4CC4)CC3)CC2)nc1	0.77
CN(C)Cc1nn(C)c2c1CCN(C(=O)CC1CC1)C2	-3.86
Cc1nc(COC[C@@]23CCC[C@@H]2CN(CC2CCOCC2)C3)cs1	7.98
CN(C[C@@H]1CCC[C@@H]2CN(Cc3cccnc3)C[C@@H]21)C1CC1	8.01
CC(=O)N1CCCC2(C1)CN(c1ncc(C)cn1)CCO2 (configuration not stated)	14
O=C(Nc1cc(C(F)(F)F)c[nH]c1=O)C1CCCCN1 (configuration not stated)	-0.924
O=C([C@@H]1COC[C@H]2CN(C3CCOCC3)C[C@H]21)N1CCOCC1	-4.14
Cn1nc(Cn2cccc2)c2c1CN(Cc1ccsc1)C2	-133
CCn1cc(-n2cc3nc(N4CCN(C)CC4)[nH]cc-3c2=O)cn1	1.54
